Measurements published in ChEMBL document CHEMBL4014306, “Pyrazolopyrimidines as Potent Stimulators for Transient Receptor Potential Canonical 3/6/7 Channels” (J Med Chem, 2017).

Experiments:
Format in all cases: cell-based
[1] = biological target: T1, Short transient receptor potential channel 6 (Mus musculus, UniProt Q61143); assay: Agonist activity at mouse TRPC6 expressed in HEK293 cells co-expressing Gq11-PLCbeta fused M5 receptor assessed as increase in intracellular calcium level measured for 2.5 mins by Fluo-8-AM dye-based fluorescence assay
T1 sequence (Q61143 whole entry): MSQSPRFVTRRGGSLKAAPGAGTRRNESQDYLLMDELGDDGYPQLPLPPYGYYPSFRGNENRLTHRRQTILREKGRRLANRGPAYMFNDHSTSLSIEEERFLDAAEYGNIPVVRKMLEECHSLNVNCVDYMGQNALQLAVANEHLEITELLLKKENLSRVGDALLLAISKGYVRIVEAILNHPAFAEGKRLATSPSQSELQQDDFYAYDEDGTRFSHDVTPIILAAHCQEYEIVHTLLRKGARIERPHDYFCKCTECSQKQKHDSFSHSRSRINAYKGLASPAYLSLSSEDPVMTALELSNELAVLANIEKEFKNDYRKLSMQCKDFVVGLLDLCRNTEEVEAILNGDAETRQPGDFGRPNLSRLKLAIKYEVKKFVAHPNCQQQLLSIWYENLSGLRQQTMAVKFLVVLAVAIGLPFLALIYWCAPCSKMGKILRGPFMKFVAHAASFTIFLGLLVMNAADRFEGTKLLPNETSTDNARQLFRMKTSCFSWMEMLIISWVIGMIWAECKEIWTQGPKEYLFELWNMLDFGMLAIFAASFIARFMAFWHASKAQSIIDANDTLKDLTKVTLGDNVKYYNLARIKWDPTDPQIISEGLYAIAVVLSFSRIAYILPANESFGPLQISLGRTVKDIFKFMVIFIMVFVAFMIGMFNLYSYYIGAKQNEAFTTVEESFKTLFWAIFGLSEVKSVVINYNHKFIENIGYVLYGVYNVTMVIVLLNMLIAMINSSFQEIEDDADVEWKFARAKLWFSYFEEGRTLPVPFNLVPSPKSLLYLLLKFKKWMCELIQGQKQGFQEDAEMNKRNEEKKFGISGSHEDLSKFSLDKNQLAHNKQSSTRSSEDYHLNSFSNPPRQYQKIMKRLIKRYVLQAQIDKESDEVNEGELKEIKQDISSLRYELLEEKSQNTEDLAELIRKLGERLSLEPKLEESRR

[2] = biological target: T2, Short transient receptor potential channel 4 (Mus musculus, UniProt Q9QUQ5); assay: Antagonist activity at mouse TRPC4beta expressed in HEK293 cells co-expressing MOR decrease in DAMGO-evoked intracellular calcium level by Fluo-8-AM dye-based fluorescence assay
T2 sequence (Q9QUQ5 whole entry): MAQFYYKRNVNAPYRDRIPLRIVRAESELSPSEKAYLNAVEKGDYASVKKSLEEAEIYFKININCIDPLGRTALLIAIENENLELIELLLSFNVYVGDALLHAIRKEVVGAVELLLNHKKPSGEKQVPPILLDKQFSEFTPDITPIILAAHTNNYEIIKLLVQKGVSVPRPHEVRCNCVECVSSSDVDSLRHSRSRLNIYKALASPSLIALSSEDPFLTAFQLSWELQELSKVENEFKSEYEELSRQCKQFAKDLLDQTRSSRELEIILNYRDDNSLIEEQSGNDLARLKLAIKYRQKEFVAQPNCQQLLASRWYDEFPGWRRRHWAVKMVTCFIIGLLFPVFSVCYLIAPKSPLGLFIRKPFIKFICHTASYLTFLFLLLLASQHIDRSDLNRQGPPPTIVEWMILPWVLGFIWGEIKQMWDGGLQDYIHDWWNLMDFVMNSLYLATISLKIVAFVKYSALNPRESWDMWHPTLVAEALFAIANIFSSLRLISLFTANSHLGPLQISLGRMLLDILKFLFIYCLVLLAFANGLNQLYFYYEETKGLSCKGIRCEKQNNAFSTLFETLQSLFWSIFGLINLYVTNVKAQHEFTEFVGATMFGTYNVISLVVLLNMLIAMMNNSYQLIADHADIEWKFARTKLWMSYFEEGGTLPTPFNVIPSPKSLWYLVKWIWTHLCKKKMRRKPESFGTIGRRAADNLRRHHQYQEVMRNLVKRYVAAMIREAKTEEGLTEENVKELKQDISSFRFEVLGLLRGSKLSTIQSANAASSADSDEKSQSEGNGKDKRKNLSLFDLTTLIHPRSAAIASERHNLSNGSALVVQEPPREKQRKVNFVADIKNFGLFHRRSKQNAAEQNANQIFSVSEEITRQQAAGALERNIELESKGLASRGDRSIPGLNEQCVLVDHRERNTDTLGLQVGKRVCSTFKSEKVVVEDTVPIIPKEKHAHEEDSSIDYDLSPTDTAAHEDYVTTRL
In short: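 MOR/TRPC4β HEK293 cells loaded with Ca2+ dye. Compound given before 1 μM DAMGO. IC50 estimated from one experiment in triplicate.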

HEK293 = assay: Induction of intracellular calcium level in HEK293 cells at 100 uM measured for 2.5 mins by Fluo-4-AM dye based FLIPR assay; settings: human, hek293, 2.5 min

Compound | EC50 ([1]; read-out: EC50) [µM] | IC50 ([2]; read-out: IC50) [µM] | EC50 [1] | IC50 [2] | Activity (HEK293)
CCC(=O)N1CCC(c2cc(O)n3nc(C)c(-c4ccc(F)cc4)c3n2)CC1 | 28.8 | 35 |  |  | 
Cc1nn2c(O)cc(C3(C)CCN(C(=O)C(C)(C)C)CC3)nc2c1-c1ccc(F)cc1 |  |  | Not Active | Not Active | 
COc1ccc(CC(=O)N2CCC(C)(c3cc(O)n4nc(C)c(-c5ccc([N+](=O)[O-])cc5)c4n3)CC2)cc1OC |  |  | Not Active | Not Active | 
Cc1nn2c(O)cc(C3CCN(C(=O)OC(C)(C)C)CC3)nc2c1-c1ccc(Cl)cc1 |  |  | Not Active | Not Active | 
COc1ccc(S(=O)(=O)N2CCC(C)(c3cc(O)n4nc(C)c(-c5ccc(F)cc5)c4n3)CC2)cc1 |  |  | Not Active | Not Active | 
CCOC(=O)N1CCC(C)(c2cc(O)n3nc(C)c(-c4ccc([N+](=O)[O-])cc4)c3n2)CC1 | 8 |  |  | Not Active | 
CCC(=O)N1CCC(C)(c2cc(O)n3nc(C)c(-c4ccc(F)cc4)c3n2)CC1 |  |  | Not Active | Not Active | 
C[N+](C)(C)CCOC(N)=O.[Cl-] [CARBACHOL] |  |  |  |  | Toxic
Cc1nn2c(O)cc(C3CCN(C(=O)C(C)(C)C)CC3)nc2c1-c1ccc(F)cc1 |  |  | Not Active | Not Active | 
Cc1nn2c(O)cc(C3(C)CCN(C(=O)OC(C)(C)C)CC3)nc2c1-c1ccc(F)cc1 |  |  | Not Active | Not Active | 
Cc1nn2c(O)cc(C3(C)CCN(S(=O)(=O)c4c(F)cccc4F)CC3)nc2c1-c1ccc([N+](=O)[O-])cc1 |  |  | Not Active | Not Active | 
Cc1nn2c(O)cc(C3CCN(C(=O)c4ccc(Br)nc4)CC3)nc2c1-c1ccc(F)cc1 | 12.3 | 10 |  |  | 
CCOC(=O)N1CCC(c2cc(O)n3nc(C)c(-c4ccc([N+](=O)[O-])cc4)c3n2)CC1 | 2 |  |  | Not Active | 
